Data reported in the M2OR odorant receptor database.
Numbering of substitutions follows the chain as printed.

Experiments:
Conditions in all cases: stereoisomer not certain
OR8B3 H20R Q24R M114I = system: T1, OR8B3 H20R Q24R M114I
T1 sequence (whole entry): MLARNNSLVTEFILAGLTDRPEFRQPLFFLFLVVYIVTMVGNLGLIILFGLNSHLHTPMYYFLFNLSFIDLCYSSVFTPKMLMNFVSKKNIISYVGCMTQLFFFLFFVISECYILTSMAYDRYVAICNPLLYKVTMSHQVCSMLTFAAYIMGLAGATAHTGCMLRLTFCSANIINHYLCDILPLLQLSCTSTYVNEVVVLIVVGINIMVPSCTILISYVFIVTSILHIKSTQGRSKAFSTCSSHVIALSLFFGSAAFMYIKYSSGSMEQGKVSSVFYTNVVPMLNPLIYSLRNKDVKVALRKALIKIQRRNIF
In short: (§1)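 Transient luciferase assays in mammalian cell lines were common, though methods varied by source. The values come from published papers and their supplementary material, with extra details from the original authors when needed. Responsive refers to a measured signal the original authors judged statistically different from baseline, and non-responsive (inactive) to the remainder.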

OR8B3 H20R Q24R Y113H = system: T2, OR8B3 H20R Q24R Y113H
T2 sequence (whole entry): T1 sequence (whole entry) with Y113H, I114M
In short: as §1

OR8B3 H20R Q24R = system: T3, OR8B3 H20R Q24R
T3 sequence (whole entry): T1 sequence (whole entry) with I114M
In short: as §1

OR8B4 (Homo sapiens) = biological target: T4, OR8B4 (Homo sapiens) (UniProt Q96RC9)
T4 sequence (whole entry): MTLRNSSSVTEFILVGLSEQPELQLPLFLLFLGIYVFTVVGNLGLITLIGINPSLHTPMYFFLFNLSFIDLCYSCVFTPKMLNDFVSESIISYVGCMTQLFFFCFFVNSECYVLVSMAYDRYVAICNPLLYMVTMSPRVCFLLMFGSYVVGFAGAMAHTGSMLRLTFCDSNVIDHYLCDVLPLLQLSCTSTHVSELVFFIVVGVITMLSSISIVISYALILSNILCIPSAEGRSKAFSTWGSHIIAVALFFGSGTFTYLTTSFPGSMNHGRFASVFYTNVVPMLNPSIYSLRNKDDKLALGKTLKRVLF
In short: as §1

OR8B4 = system: T5, OR8B4
T5 sequence (whole entry): T4 sequence (whole entry) with E22G
In short: as §1

OR8B8 (Homo sapiens) = biological target: T6, OR8B8 (Homo sapiens) (UniProt Q15620)
T6 sequence (whole entry): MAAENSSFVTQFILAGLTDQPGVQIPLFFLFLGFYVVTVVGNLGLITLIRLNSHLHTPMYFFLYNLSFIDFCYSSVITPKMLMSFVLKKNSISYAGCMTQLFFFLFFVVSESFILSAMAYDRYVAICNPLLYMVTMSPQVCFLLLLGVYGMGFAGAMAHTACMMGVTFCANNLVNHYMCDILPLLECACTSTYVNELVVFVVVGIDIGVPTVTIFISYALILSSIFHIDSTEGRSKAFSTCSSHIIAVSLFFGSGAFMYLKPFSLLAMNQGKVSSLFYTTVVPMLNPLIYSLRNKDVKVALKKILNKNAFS
In short: as §1

OR8B8 L101P = system: T7, OR8B8 L101P
T7 sequence (whole entry): T6 sequence (whole entry) with L101P
In short: as §1

OR8D1 (Homo sapiens) = biological target: T8, OR8D1 (Homo sapiens) (UniProt Q8WZ84)
T8 sequence (whole entry): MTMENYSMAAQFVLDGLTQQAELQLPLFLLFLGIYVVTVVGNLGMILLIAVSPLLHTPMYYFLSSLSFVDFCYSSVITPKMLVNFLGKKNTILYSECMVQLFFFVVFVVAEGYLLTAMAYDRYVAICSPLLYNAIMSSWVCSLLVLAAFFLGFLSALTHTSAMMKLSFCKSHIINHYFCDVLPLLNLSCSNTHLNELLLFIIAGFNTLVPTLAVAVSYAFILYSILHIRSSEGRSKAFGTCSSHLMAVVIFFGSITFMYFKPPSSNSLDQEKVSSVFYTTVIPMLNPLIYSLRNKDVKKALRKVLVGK
In short: as §1

OR8D1 C127G L194P = system: T9, OR8D1 C127G L194P
T9 sequence (whole entry): T8 sequence (whole entry) with C127G, L194P
In short: as §1

OR8D1 L194P = system: T10, OR8D1 L194P
T10 sequence (whole entry): T8 sequence (whole entry) with L194P
In short: as §1

OR8D2 (Homo sapiens) = biological target: T11, OR8D2 (Homo sapiens) (UniProt Q9GZM6)
T11 sequence (whole entry): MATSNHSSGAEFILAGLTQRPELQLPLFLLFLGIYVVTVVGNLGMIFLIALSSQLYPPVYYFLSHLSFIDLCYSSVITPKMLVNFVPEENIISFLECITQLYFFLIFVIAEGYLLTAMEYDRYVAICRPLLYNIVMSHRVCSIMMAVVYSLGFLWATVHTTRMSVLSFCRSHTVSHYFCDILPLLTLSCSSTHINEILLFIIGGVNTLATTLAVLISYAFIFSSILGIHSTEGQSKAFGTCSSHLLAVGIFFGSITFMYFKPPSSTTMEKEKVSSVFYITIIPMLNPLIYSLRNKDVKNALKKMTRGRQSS
In short: as §1

OR8D4 (Homo sapiens) = biological target: T12, OR8D4 (Homo sapiens) (UniProt Q8NGM9)
T12 sequence (whole entry): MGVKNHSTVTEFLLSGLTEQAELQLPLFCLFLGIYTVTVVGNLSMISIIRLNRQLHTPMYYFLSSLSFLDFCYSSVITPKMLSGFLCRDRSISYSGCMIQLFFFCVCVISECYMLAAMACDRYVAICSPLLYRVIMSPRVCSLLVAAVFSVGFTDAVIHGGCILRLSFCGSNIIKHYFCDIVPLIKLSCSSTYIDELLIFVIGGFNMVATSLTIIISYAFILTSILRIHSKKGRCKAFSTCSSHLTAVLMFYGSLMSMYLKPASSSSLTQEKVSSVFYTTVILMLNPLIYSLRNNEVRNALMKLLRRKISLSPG
In short: as §1

OR8D4 C120Y R133K = system: T13, OR8D4 C120Y R133K
T13 sequence (whole entry): T12 sequence (whole entry) with C120Y, R133K
In short: as §1

OR8G1 (Homo sapiens) = biological target: T14, OR8G1 (Homo sapiens) (UniProt Q15617)
T14 sequence (whole entry): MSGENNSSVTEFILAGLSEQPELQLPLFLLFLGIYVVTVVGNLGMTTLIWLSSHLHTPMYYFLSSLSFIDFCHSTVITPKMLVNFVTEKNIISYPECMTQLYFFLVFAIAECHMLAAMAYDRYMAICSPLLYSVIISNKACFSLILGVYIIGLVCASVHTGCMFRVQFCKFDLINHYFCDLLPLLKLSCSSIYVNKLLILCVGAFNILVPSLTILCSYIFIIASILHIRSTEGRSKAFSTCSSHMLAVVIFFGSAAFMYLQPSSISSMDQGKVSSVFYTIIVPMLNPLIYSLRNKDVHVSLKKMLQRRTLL
In short: as §1

OR8G5 (Homo sapiens) = biological target: T15, OR8G5 (Homo sapiens) (UniProt Q8NG78)
T15 sequence (whole entry): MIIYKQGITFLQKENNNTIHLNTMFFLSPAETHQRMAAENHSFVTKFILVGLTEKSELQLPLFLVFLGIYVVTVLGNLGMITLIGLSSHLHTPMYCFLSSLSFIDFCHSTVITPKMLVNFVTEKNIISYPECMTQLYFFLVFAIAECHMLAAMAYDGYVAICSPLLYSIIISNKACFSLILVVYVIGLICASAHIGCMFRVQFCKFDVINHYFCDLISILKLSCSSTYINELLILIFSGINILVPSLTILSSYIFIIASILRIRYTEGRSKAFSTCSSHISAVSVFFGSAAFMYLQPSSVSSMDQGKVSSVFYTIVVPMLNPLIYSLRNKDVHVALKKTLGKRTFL
In short: as §1

OR8H1 (Homo sapiens) = biological target: T16, OR8H1 (Homo sapiens) (UniProt Q8NGG4)
T16 sequence (whole entry): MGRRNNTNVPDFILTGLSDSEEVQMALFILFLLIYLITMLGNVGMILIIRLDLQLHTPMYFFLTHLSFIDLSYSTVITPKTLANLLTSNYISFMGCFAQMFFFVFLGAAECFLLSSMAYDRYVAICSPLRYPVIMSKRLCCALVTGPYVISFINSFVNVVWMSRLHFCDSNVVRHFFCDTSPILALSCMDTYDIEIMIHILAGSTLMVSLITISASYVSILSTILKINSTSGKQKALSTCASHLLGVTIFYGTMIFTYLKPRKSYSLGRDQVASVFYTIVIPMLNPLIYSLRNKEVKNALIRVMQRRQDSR
In short: as §1

OR8H2 (Homo sapiens) = biological target: T17, OR8H2 (Homo sapiens) (UniProt Q8N162)
T17 sequence (whole entry): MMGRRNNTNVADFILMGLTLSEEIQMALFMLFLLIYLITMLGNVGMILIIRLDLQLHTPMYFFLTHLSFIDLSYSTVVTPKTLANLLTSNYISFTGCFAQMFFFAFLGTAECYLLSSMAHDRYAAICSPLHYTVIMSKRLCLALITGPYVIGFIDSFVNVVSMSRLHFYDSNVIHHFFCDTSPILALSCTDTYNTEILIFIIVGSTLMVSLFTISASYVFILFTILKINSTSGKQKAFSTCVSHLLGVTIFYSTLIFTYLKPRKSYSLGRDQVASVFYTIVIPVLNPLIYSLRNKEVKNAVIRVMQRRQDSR
In short: as §1

OR8H2 H120Y Y169C V284M = system: T18, OR8H2 H120Y Y169C V284M
T18 sequence (whole entry): T17 sequence (whole entry) with H120Y, Y169C, V284M
In short: as §1

OR8H3 (Homo sapiens) = biological target: T19, OR8H3 (Homo sapiens) (UniProt Q8N146)
T19 sequence (whole entry): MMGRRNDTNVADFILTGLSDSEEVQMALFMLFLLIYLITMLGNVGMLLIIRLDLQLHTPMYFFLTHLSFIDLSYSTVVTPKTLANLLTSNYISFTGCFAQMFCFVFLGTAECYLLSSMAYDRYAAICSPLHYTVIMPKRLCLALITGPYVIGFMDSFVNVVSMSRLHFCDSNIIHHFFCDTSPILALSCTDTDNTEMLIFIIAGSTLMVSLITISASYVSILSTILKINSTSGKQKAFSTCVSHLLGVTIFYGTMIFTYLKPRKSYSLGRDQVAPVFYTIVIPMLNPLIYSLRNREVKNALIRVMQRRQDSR
In short: as §1

OR8H3 = system: T20, OR8H3
T20 sequence (whole entry): T19 sequence (whole entry) with P137S
In short: as §1

Measured: odorant receptor agonist call;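 further: active if original authors judged signal statistically different from baseline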

Cc1cnc(C)c(C)n1
inactive: all assays above

CCCCCCCC(C)=O
inactive: OR8D1 (Homo sapiens)

CCCCCC=O
inactive: OR8D1 (Homo sapiens)

CCCC(=O)OCC
inactive: OR8D1 (Homo sapiens)

CCCCCC(S)C(C)CO (stereo not drawn)
inactive: OR8B4 (Homo sapiens) | OR8B8 (Homo sapiens) | OR8D1 (Homo sapiens) | OR8D2 (Homo sapiens) | OR8D4 (Homo sapiens) | OR8G1 (Homo sapiens) | OR8G5 (Homo sapiens) | OR8H1 (Homo sapiens) | OR8H2 (Homo sapiens) | OR8H3 (Homo sapiens)

CCC=CCC=O
inactive: OR8D1 (Homo sapiens)

CCC1OC(C)=C(O)C1=O (stereo not drawn)
inactive: all assays above

COc1cccc(OC)c1O
inactive: OR8D1 (Homo sapiens)

CC(CO)CS (stereo not drawn)
inactive: OR8B4 (Homo sapiens) | OR8B8 (Homo sapiens) | OR8D1 (Homo sapiens) | OR8D2 (Homo sapiens) | OR8D4 (Homo sapiens) | OR8G1 (Homo sapiens) | OR8G5 (Homo sapiens) | OR8H1 (Homo sapiens) | OR8H2 (Homo sapiens) | OR8H3 (Homo sapiens)

CCC(S)C(C)CO (stereo not drawn)
inactive: OR8B4 (Homo sapiens) | OR8B8 (Homo sapiens) | OR8D1 (Homo sapiens) | OR8D2 (Homo sapiens) | OR8D4 (Homo sapiens) | OR8G1 (Homo sapiens) | OR8G5 (Homo sapiens) | OR8H1 (Homo sapiens) | OR8H2 (Homo sapiens) | OR8H3 (Homo sapiens)

CCCCCC1CCC(=O)O1 (stereo not drawn)
inactive: OR8D1 (Homo sapiens)

CC(C)=CCCC(C)=CCO
inactive: OR8D1 (Homo sapiens)

CC(=O)C=CC1=C(C)CCCC1(C)C
inactive: OR8D1 (Homo sapiens)
